In ChEMBL document CHEMBL2380295, “Structure-activity studies on the side chain of a simplified analog of aplysiatoxin (aplog-1) with anti-proliferative activity” (Bioorg Med Chem, 2013):

Legend:
[1] = Cytotoxicity against human Raji cells assessed as cell viability at 10^-6 M; format: cell-based; details: read-out: Activity
[2] = Cytotoxicity against human Raji cells assessed as cell viability at 10^-7 M; format: cell-based; details: read-out: Activity
Human gammaherpesvirus 4 [3] = test: Induction of EBV-early antigen expressed in human Raji cells at 10^-6 M after 48 hrs by immunofluorescence assay relative to control; format: organism-based; details: human gammaherpesvirus 4, raji, 1 µM
In short: (§1)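 Raji B-lymphoblastoid cells (5 × 10^5/mL) in RPMI 1640 with 10% FBS, with 4 mM sodium n-butyrate as synergist and test compound at 10^-7 or 10^-6 M (final DMSO 0.4%). Incubated 48 h at 37 °C under 5% CO2. Smears were stained by indirect immunofluorescence using NPC patient serum and FITC anti-human IgG. At least 500 cells counted; % EA-positive recorded; n = 3, SEM.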

Human gammaherpesvirus 4 [4] = test: Induction of EBV-early antigen expressed in human Raji cells at 10^-7 M after 48 hrs by immunofluorescence assay relative to control; format: organism-based; details: human gammaherpesvirus 4, raji, 0.1 µM; in short: as §1
PC-3 = test: Growth inhibition of human PC3 cells after 48 hrs by sulforhodamine B assay; format: functional; details: PC-3, 48 h
In short: (§2)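 Yamori 39-line human cancer panel, NCI method with modifications. Cells plated in RPMI 1640 plus 5% FBS, attached overnight, then exposed 48 h to compound at 10^-8, 10^-7, 10^-6, 10^-5 and 10^-4 M. Sulforhodamine B staining read at 525 nm; % growth = 100[(T−T0)/(C−T0)] from duplicate-point averages, with T0 the time-zero absorbance. GI50 is the concentration giving 50.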

DU-145 = test: Growth inhibition of human DU145 cells after 48 hrs by sulforhodamine B assay; format: functional; details: DU-145, 48 h; in short: as §2
MKN-74 = test: Growth inhibition of human MKN74 cells after 48 hrs by sulforhodamine B assay; format: functional; details: MKN-74, 48 h; in short: as §2
MKN-28 = test: Growth inhibition of human MKN28 cells after 48 hrs by sulforhodamine B assay; format: functional; details: MKN-28, 48 h; in short: as §2
MKN-45 = test: Growth inhibition of human MKN45 cells after 48 hrs by sulforhodamine B assay; format: functional; details: MKN-45, 48 h; in short: as §2
MKN-7 = test: Growth inhibition of human MKN7 cells after 48 hrs by sulforhodamine B assay; format: functional; details: MKN-7, 48 h; in short: as §2
St-4 = test: Growth inhibition of human St-4 cells after 48 hrs by sulforhodamine B assay; format: functional; details: St-4, 48 h; in short: as §2
[5] = Growth inhibition of human MKN1 cells after 48 hrs by sulforhodamine B assay; format: functional; details: MKN-1, 48 h; in short: as §2
[6] = Growth inhibition of human RXF631L cells after 48 hrs by sulforhodamine B assay; format: functional; details: RXF 631, 48 h; in short: as §2
ACHN = test: Growth inhibition of human ACHN cells after 48 hrs by sulforhodamine B assay; format: functional; in short: as §2
OVCAR-8 = test: Growth inhibition of human OVCAR8 cells after 48 hrs by sulforhodamine B assay; format: functional; details: OVCAR-8, 48 h; in short: as §2
SK-OV-3 = test: Growth inhibition of human SKOV3 cells after 48 hrs by sulforhodamine B assay; format: functional; details: SK-OV-3, 48 h; in short: as §2
OVCAR-5 = test: Growth inhibition of human OVCAR5 cells after 48 hrs by sulforhodamine B assay; format: functional; details: OVCAR-5, 48 h; in short: as §2
OVCAR-3 = test: Growth inhibition of human OVCAR3 cells after 48 hrs by sulforhodamine B assay; format: functional; details: OVCAR-3, 48 h; in short: as §2
OVCAR-4 = test: Growth inhibition of human OVCAR4 cells after 48 hrs by sulforhodamine B assay; format: functional; details: OVCAR-4, 48 h; in short: as §2
DMS-114 = test: Growth inhibition of human DMS114 cells after 48 hrs by sulforhodamine B assay; format: functional; details: DMS-114, 48 h; in short: as §2
LOX IMVI = test: Growth inhibition of human LOXIMVI cells after 48 hrs by sulforhodamine B assay; format: functional; in short: as §2
A549 = test: Growth inhibition of human A549 cells after 48 hrs by sulforhodamine B assay; format: functional; details: A549, 48 h; in short: as §2
DMS-273 = test: Growth inhibition of human DMS273 cells after 48 hrs by sulforhodamine B assay; format: functional; details: DMS-273, 48 h; in short: as §2
NCI-H460 = test: Growth inhibition of human NCI-H460 cells after 48 hrs by sulforhodamine B assay; format: functional; details: NCI-H460, 48 h; in short: as §2
NCI-H226 = test: Growth inhibition of human NCI-H226 cells after 48 hrs by sulforhodamine B assay; format: functional; details: NCI-H226, 48 h; in short: as §2
NCI-H522 = test: Growth inhibition of human NCI-H522 cells after 48 hrs by sulforhodamine B assay; format: functional; details: NCI-H522, 48 h; in short: as §2
HCT-116 = test: Growth inhibition of human HCT116 cells after 48 hrs by sulforhodamine B assay; format: functional; details: HCT-116, 48 h; in short: as §2
NCI-H23 = test: Growth inhibition of human NCI-H23 cells after 48 hrs by sulforhodamine B assay; format: functional; details: NCI-H23, 48 h; in short: as §2
HCT-15 = test: Growth inhibition of human HCT15 cells after 48 hrs by sulforhodamine B assay; format: functional; details: HCT-15, 48 h; in short: as §2
KM12 = test: Growth inhibition of human KM12 cells after 48 hrs by sulforhodamine B assay; format: functional; details: KM12, 48 h; in short: as §2
HT-29 = test: Growth inhibition of human HT-29 cells after 48 hrs by sulforhodamine B assay; format: functional; details: HT-29, 48 h; in short: as §2
SNB-78 = test: Growth inhibition of human SNB78 cells after 48 hrs by sulforhodamine B assay; format: functional; details: SNB-78, 48 h; in short: as §2
[7] = Growth inhibition of human HCC2998 cells after 48 hrs by sulforhodamine B assay; format: functional; details: HCC 2998, 48 h; in short: as §2
SF-539 = test: Growth inhibition of human SF539 cells after 48 hrs by sulforhodamine B assay; format: functional; details: SF-539, 48 h; in short: as §2
SNB-75 = test: Growth inhibition of human SNB75 cells after 48 hrs by sulforhodamine B assay; format: functional; details: SNB-75, 48 h; in short: as §2
SF-295 = test: Growth inhibition of human SF295 cells after 48 hrs by sulforhodamine B assay; format: functional; details: SF-295, 48 h; in short: as §2
U-251 = test: Growth inhibition of human U251 cells after 48 hrs by sulforhodamine B assay; format: functional; details: U-251, 48 h; in short: as §2
SF-268 = test: Growth inhibition of human SF268 cells after 48 hrs by sulforhodamine B assay; format: functional; details: SF-268, 48 h; in short: as §2
MCF7 = test: Growth inhibition of human MCF7 cells after 48 hrs by sulforhodamine B assay; format: functional; details: MCF7, 48 h; in short: as §2
MDA-MB-231 = test: Growth inhibition of human MDA-MB-231 cells after 48 hrs by sulforhodamine B assay; format: functional; details: MDA-MB-231, 48 h; in short: as §2
[8] = Growth inhibition of human BSY1 cells after 48 hrs by sulforhodamine B assay; format: functional; details: BSY-1, 48 h; in short: as §2
[9] = Growth inhibition of human HBC5 cells after 48 hrs by sulforhodamine B assay; format: functional; details: HBC5, 48 h; in short: as §2
[10] = Growth inhibition of human HBC4 cells after 48 hrs by sulforhodamine B assay; format: functional; details: HBC4, 48 h; in short: as §2
[11] = Octanol-water partition coefficient, log P of the compound by HPLC analysis; format: physicochemical
In short: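 log P was estimated from HPLC retention, with column dead time measured using unretained formamide.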

[12] = target: T1, Protein kinase C delta type (Homo sapiens, UniProt Q05655); test: Inhibition of [3H]PDBu binding to PKCdelta-C1A domain peptide (unknown origin)
In short: (§3)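 Competitive [3H]PDBu binding used 14 or 40 nM PKCδ C1 peptide and 20 nM [3H]PDBu (19.6 Ci/mmol), in 50 mM Tris-maleate (pH 7.4 at 4 °C) with 50 µg/mL phosphatidylserine, 3 mg/mL bovine γ-globulin and varied inhibitor concentrations. IC50 was taken as 50% inhibition of specific binding. Ki was derived by the Sharkey–Blumberg method.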

[13] = target: T1, Protein kinase C delta type; test: Inhibition of [3H]PDBu binding to PKCdelta-C1B domain peptide (unknown origin); in short: as §3

T1 sequence (Q05655 whole entry, the tested form may be a part): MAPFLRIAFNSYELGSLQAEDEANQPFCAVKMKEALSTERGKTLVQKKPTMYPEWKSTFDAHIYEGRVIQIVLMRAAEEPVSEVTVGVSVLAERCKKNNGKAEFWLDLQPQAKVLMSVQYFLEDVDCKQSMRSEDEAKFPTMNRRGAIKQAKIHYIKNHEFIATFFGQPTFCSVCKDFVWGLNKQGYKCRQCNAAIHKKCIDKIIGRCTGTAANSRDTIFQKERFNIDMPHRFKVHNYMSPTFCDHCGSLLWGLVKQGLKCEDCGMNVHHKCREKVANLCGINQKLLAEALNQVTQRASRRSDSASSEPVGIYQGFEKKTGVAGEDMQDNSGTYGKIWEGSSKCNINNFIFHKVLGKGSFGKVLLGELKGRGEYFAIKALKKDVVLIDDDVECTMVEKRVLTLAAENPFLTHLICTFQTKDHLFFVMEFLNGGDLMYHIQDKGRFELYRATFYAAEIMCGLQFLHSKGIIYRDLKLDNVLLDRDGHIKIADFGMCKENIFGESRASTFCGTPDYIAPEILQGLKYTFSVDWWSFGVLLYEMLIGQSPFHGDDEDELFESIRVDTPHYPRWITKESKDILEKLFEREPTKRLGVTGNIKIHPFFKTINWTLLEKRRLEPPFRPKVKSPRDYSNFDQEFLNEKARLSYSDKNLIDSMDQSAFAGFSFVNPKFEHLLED

CC1(C)CC[C@@H]2CC(=O)O[C@@H](CO)CC(=O)O[C@@H]3C[C@@H](CCCCc4cc(O)c(Br)cc4Br)O[C@@]1(C3)O2
viability at 1 µM [1]: 40%
viability at 0.1 µM [2]: 40%
Activity (Human gammaherpesvirus 4 [3]): 2.1%
Activity (Human gammaherpesvirus 4 [4]): 2%
GI50 (PC-3): 3.89 µM
GI50 (DU-145): 11.2 µM
GI50 (MKN-74): 11 µM
GI50 (MKN-28): 8.32 µM
GI50 (MKN-45): 3.72 µM
GI50 (MKN-7): 6.46 µM
GI50 (St-4): 1.29 µM
GI50 [5]: 10.2 µM
GI50 [6]: 14.5 µM
GI50 (ACHN): 5.75 µM
GI50 (OVCAR-8): 15.8 µM
GI50 (SK-OV-3): 15.8 µM
GI50 (OVCAR-5): 10 µM
GI50 (OVCAR-3): 6.17 µM
GI50 (OVCAR-4): 15.5 µM
GI50 (DMS-114): 13.5 µM
GI50 (LOX IMVI): 2.82 µM
GI50 (A549): 4.9 µM
GI50 (DMS-273): 10.7 µM
GI50 (NCI-H460): 1.23 µM
GI50 (NCI-H226): 15.1 µM
GI50 (NCI-H522): 13.8 µM
GI50 (HCT-116): 10.7 µM
GI50 (NCI-H23): 6.61 µM
GI50 (HCT-15): 13.8 µM
GI50 (KM12): 4.79 µM
GI50 (HT-29): 15.5 µM
GI50 (SNB-78): 12.9 µM
GI50 [7]: 0.891 µM
GI50 (SF-539): 10 µM
GI50 (SNB-75): 5.89 µM
GI50 (SF-295): 6.61 µM
GI50 (U-251): 11.7 µM
GI50 (SF-268): 12.6 µM
GI50 (MCF7): 12.3 µM
GI50 (MDA-MB-231): 2.95 µM
GI50 [8]: 4.57 µM
GI50 [9]: 14.1 µM
GI50 [10]: 0.224 µM
logP [11]: 5
Ki [12]: 0.093 µM
Ki [13]: 0.0041 µM

CC1(C)CC[C@@H]2CC(=O)O[C@@H](CO)CC(=O)O[C@@H]3C[C@@H](CCCCc4c(Br)cc(Br)c(O)c4Br)O[C@@]1(C3)O2
viability at 1 µM [1]: 40%
viability at 0.1 µM [2]: 40%
Activity (Human gammaherpesvirus 4 [3]): 1.9%
Activity (Human gammaherpesvirus 4 [4]): 1.9%
GI50 (PC-3): 13.2 µM
GI50 (DU-145): 17 µM
GI50 (MKN-74): 21.9 µM
GI50 (MKN-28): 18.2 µM
GI50 (MKN-45): 11.5 µM
GI50 (MKN-7): 20.9 µM
GI50 (St-4): 3.09 µM
GI50 [5]: 14.8 µM
GI50 [6]: 21.9 µM
GI50 (ACHN): 16.2 µM
GI50 (OVCAR-8): 17.4 µM
GI50 (SK-OV-3): 32.4 µM
GI50 (OVCAR-5): 18.6 µM
GI50 (OVCAR-3): 15.5 µM
GI50 (OVCAR-4): 20.9 µM
GI50 (DMS-114): 25.7 µM
GI50 (LOX IMVI): 11.7 µM
GI50 (A549): 12.6 µM
GI50 (DMS-273): 18.2 µM
GI50 (NCI-H460): 3.24 µM
GI50 (NCI-H226): 16.2 µM
GI50 (NCI-H522): 20.4 µM
GI50 (HCT-116): 17.8 µM
GI50 (NCI-H23): 14.1 µM
GI50 (HCT-15): 18.2 µM
GI50 (KM12): 16.6 µM
GI50 (HT-29): 16.6 µM
GI50 (SNB-78): 47.9 µM
GI50 [7]: 7.59 µM
GI50 (SF-539): 13.5 µM
GI50 (SNB-75): 26.3 µM
GI50 (SF-295): 13.2 µM
GI50 (U-251): 16.2 µM
GI50 (SF-268): 20.9 µM
GI50 (MCF7): 19.5 µM
GI50 (MDA-MB-231): 12 µM
GI50 [8]: 21.4 µM
GI50 [9]: 22.9 µM
GI50 [10]: 0.871 µM
logP [11]: 5.5
Ki [12]: 0.079 µM
Ki [13]: 0.0069 µM
